In the library only some 4.2% were active in any assay of this set; here they are far more common.
TAAR1 agonist: human TAAR1 agonists, primary screen, Fluo-8 calcium fluorescence, CHO RD-HGA16 cells; Trace amine-associated receptor 1 (Homo sapiens), Q96RJ0; vehicle wells 0%, saturating PEA agonist 100%; activation, % at 3 µM; 0.99% of 360,000 active; AID 624467, 2012;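 active = activation above the mean activation of all test compounds in the run plus 3 SD, cut at about 38% in these data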
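Repeats: no replicates (n 1) | Material: CHO-derived RD-HGA16 cells with stable Gα16 and human TAAR1 | Technique: Kinetic Fluo-8 calcium fluorescence | Schedule: 17-24 h seeding, 75 min 37 °C dye, 30 min RT | Evaluation: % activation from peak over basal fluorescence ratio, DMSO-to-PEA scaled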
OX1R antag-1: OX1R (HCRTR1) antagonists, primary screen, fluorescence, CHO/OX1R cells, Fluo-8 calcium, orexin A; Orexin/Hypocretin receptor type 1 (Homo sapiens), O43613; Fluo-8 calcium fluorescence; inhibition, % at 5 µM; 0.43% of 330,000 active;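 active = inhibition above its plate's threshold, mean inhibition of all tested compounds on the plate plus 3 SD, cut at about 37% in these data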;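 note: 0% = orexin A challenge wells and 100% = SB-334867-A antagonist wells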
Target sequence (O43613 whole entry, looked up): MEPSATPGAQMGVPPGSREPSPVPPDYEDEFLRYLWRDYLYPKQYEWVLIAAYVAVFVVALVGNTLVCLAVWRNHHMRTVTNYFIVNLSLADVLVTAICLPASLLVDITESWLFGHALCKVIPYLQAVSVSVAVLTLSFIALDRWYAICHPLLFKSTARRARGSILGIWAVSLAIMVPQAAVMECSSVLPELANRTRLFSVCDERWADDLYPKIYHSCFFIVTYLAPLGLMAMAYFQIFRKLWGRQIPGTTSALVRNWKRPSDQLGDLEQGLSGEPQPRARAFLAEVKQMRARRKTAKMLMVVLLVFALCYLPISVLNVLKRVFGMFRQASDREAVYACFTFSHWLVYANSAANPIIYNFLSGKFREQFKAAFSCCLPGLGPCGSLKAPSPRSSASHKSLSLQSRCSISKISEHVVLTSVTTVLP
GalR3 antag: GalR3 antagonists in HEK293 cells, primary screen, cell-based, fluorescence readout; Galanin receptor type 3 (Homo sapiens), O60755; HEK293 GalR3-CNG cAMP membrane potential fluorescence; galR3 body fused to GalR1 C-terminus; inhibition, % at 3 µM; 0.44% of 360,000 active;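 active = inhibition above the screen-wide average plus 3 SD, cut at about 13% in these data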;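 note: forskolin and galanin both at EC90 stimulate the cells; cAMP rise reported by CNG channel membrane potential dye signal; 0% = forskolin plus galanin with DMSO and 100% = forskolin alone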
Target sequence (O60755 1-299 limits assumed): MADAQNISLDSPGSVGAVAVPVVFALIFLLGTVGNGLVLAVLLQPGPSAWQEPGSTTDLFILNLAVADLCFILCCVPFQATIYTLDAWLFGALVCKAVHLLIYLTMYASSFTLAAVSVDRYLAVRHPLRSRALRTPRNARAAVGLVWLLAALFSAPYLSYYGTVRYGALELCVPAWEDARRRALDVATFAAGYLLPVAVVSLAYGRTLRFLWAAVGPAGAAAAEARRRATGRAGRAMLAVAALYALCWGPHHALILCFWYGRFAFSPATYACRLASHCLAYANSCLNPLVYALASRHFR
TAAR1 antag: human TAAR1 antagonists, primary screen, Fluo-8 calcium fluorescence, CHO RD-HGA16 cells. AID 624466, 2012. inhibition, % at 3 µM. antagonist. 1.5% of 360,000 active;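 active = inhibition above a per-plate cutoff, the mean inhibition of test compounds on that plate plus 3 SD, cut at about 49% in these data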;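 note: 0% = DMSO plus EC80 beta-PEA response and 100% = DMSO alone without agonist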
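test system = CHO RD-HGA16 cells bearing hTAAR1 | replication = singlicate | controls = DMSO-only wells and EC80 β-PEA-stimulated wells | reagent = EC80 β-phenethylamine stimulus | read-out basis = percent inhibition of PEA-evoked calcium signal, max/basal emission ratio | schedule = seeding 17-24 h prior, 75-min 37 °C, 30-min RT dye loading | signal = kinetic Fluo-8 calcium fluorescence measurement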
CHO parental Ca: ATP-evoked calcium signal inhibitors, parental CHO, primary screen, counter-screen for OX1R antagonist project, cell-based, fluorescence, Fluo-8 calcium dye | 0.63% of 330,000 active | inhibition, % at 5.6 µM | parental CHO-K1, ATP-induced calcium, Fluo-8 fluorescence;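 active = inhibition above that plate's mean sample inhibition plus 3 SD, cut at about 26% in these data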;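 note: 0% = ATP-challenged DMSO wells and 100% = DMSO wells without ATP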
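Assay system – parental CHO cells · Reagent – ATP stimulus · Detection – intracellular calcium via Fluo-8 no-wash fluorescent dye · Evaluation – percent inhibition of ATP-evoked calcium rise, normalized to controls · Controls – ATP wells versus no-ATP DMSO wells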
OX1R antag-2: antagonists of human orexin 1 receptor (OX1R). 1.8% of 330,000 active. Orexin/Hypocretin receptor type 1 (Homo sapiens), O43613. OX1R-expressing cells, FRET antagonist read-out. inhibition, % at 6.6 µM; in the data active = inhibition mostly above about 38%, no sharp cut-off; inactive = mostly below about 40%;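 note: 0% = agonist challenge alone and 100% = reference antagonist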
Numbers without * were called inactive.

What do the screens show for `CN(CC(=O)Nc1cccc(F)c1)C(=O)c1cn(-c2ccccc2)nc1-c1ccccc1`?
TAAR1 agonist: 1.3; OX1R antag-1: 10.1; GalR3 antag: -4.7; TAAR1 antag: 40.8; CHO parental Ca: -10.6; OX1R antag-2: 21.6

How did CCSc1nc(N)c2c(C)c(C)sc2n1 do in these assays?
TAAR1 agonist: 11.6; OX1R antag-1: -30.7; GalR3 antag: -6.4; TAAR1 antag: -1.6; CHO parental Ca: -4.7; OX1R antag-2: 34.0

What do the screens show for `Cc1nc2ccc(NS(=O)(=O)c3cccc([N+](=O)[O-])c3)cc2s1`?
TAAR1 agonist: 3.8; OX1R antag-1: 28.5; GalR3 antag: -5.8; TAAR1 antag: 19.4; CHO parental Ca: 30.0*; OX1R antag-2: 20.0

How did Cc1ccccc1CN1[C@@H](CC2CCCCC2)COCCS1(=O)=O do in these assays?
TAAR1 agonist: 9.6; OX1R antag-1: -32.6; GalR3 antag: -4.7; TAAR1 antag: 5.1; CHO parental Ca: -31.7; OX1R antag-2: 68.4*

What do the screens show for `C=CCn1c(=N)n(CC(=O)c2cccc([N+](=O)[O-])c2)c2ccccc21`?
TAAR1 agonist: 0.7; OX1R antag-1: -21.1; GalR3 antag: -2.0; TAAR1 antag: -3.7; CHO parental Ca: -6.3; OX1R antag-2: 38.6*

Results for c1ccc(-c2nc3nonc3nc2-c2ccccc2)cc1 ?
TAAR1 agonist: -1.4; OX1R antag-1: -29.2; GalR3 antag: -0.5; TAAR1 antag: -1.6; CHO parental Ca: -4.6; OX1R antag-2: 39.8*

What do the screens show for `Cc1ccc(S(=O)(=O)N2CCC[C@H]2C(=O)Nc2ccccc2Cl)cc1`?
TAAR1 agonist: 0.5; OX1R antag-1: 28.1; GalR3 antag: -4.1; TAAR1 antag: -15.6; CHO parental Ca: -16.4; OX1R antag-2: 61.2*

How did O=C(N/N=C/c1cc2c(c([N+](=O)[O-])c1)OCO2)c1ccncc1 do in these assays?
TAAR1 agonist: 2.5; OX1R antag-1: -7.5; GalR3 antag: -8.0; TAAR1 antag: -10.8; CHO parental Ca: -9.8; OX1R antag-2: 54.0*

What do the screens show for `CC(C)C(N)c1csc(NC(=O)Nc2ccccc2C(C)(C)C)n1` (configuration not stated)?
TAAR1 agonist: 6.9; GalR3 antag: -5.6; TAAR1 antag: -7.6

How did COc1cc(/C=N\NC(=O)c2ccc(-c3ccccc3)cc2)cc(OC)c1O do in these assays?
TAAR1 agonist: 3.6; OX1R antag-1: -11.5; GalR3 antag: 5.0; TAAR1 antag: 29.9; CHO parental Ca: -18.8; OX1R antag-2: 31.1

What do the screens show for `CCN1C(=O)NC(c2ccccc2)C1=O` (configuration not stated)?
TAAR1 agonist: 2.2; OX1R antag-1: -7.2; GalR3 antag: -1.3; TAAR1 antag: -19.0; CHO parental Ca: -12.4; OX1R antag-2: 5.1

Results for CC1(C)C=Cc2c(ccc3c2OC[C@H](c2ccc(O)cc2O)C3)O1 ?
TAAR1 agonist: 16.6; OX1R antag-1: 51.9*; GalR3 antag: 4.0; TAAR1 antag: 2.2; CHO parental Ca: 79.2*; OX1R antag-2: 0.1

What do the screens show for `O=C1NC[C@H](CCCCN2C[C@H](Cc3ccc(O)cc3)N(Cc3ccccc3)C(=O)C2=O)N(CCc2ccccc2)C1=O`?
TAAR1 agonist: 3.9; GalR3 antag: -2.1; TAAR1 antag: 15.7

How did CCOc1ccc(C(=O)N/N=C/c2cccc3cccnc23)cc1 do in these assays?
TAAR1 agonist: 8.8; OX1R antag-1: -16.3; GalR3 antag: -1.0; TAAR1 antag: 5.5; CHO parental Ca: -31.6; OX1R antag-2: 74.2*

What do the screens show for `C[C@H]1CN=C(N(C)C)N1CC1CCCC1`?
TAAR1 agonist: 3.8; OX1R antag-1: -4.4; GalR3 antag: -9.5; TAAR1 antag: 15.8; CHO parental Ca: -1.5; OX1R antag-2: 32.2

What do the screens show for `NC(=O)c1c(NC(=O)c2ccc(S(=O)(=O)N3CCOCC3)cc2)sc2c1CCCCC2`?
TAAR1 agonist: 3.9; OX1R antag-1: -13.8; GalR3 antag: 2.6; TAAR1 antag: -1.8; CHO parental Ca: -12.3; OX1R antag-2: 4.8

Results for Cc1cc(/C=N/n2cnnc2)c(C)n1-c1ccc(Cl)cc1 ?
TAAR1 agonist: -1.9; OX1R antag-1: -21.8; GalR3 antag: -10.6; TAAR1 antag: -11.3; CHO parental Ca: -3.7; OX1R antag-2: 0.6

What do the screens show for `NC(=O)c1ccc(NC(=O)COC(=O)c2ccc3c(c2)OCCO3)cc1`?
TAAR1 agonist: 0.8; OX1R antag-1: -8.7; GalR3 antag: -6.0; TAAR1 antag: 2.7; CHO parental Ca: -4.7; OX1R antag-2: 17.0

How did COCc1c(C(=O)OCc2nc(N)nc(Nc3ccccc3C)n2)oc2ccccc12 do in these assays?
TAAR1 agonist: 10.6; OX1R antag-1: 16.2; GalR3 antag: -4.0; TAAR1 antag: -0.3; CHO parental Ca: -25.3; OX1R antag-2: 46.6*

How did CSc1nc2ncc3c(n2n1)CC(C)(C)CC3=O do in these assays?
TAAR1 agonist: 5.5; OX1R antag-1: -19.3; GalR3 antag: -0.6; TAAR1 antag: -9.4; CHO parental Ca: -7.0; OX1R antag-2: 17.4

What do the screens show for `Cc1ccc(-n2[nH]c(C)c(/C=N/NC(=O)c3ccc(O)cc3O)c2=O)cc1`?
OX1R antag-1: -5.4; CHO parental Ca: -3.7; OX1R antag-2: 37.6*

Results for C/C(=N/OC(=O)c1ccc(C)cc1)c1ccc(N2C(=O)C3CCCCC3C2=O)cc1 (configuration not stated) ?
TAAR1 agonist: 16.9; OX1R antag-1: -28.5; GalR3 antag: -3.8; TAAR1 antag: 66.0*; CHO parental Ca: -9.3; OX1R antag-2: 20.3

What do the screens show for `Cc1cccc(NC(=O)C(=O)NNC(=O)c2ccc(C(C)(C)C)cc2)c1`?
TAAR1 agonist: 0.0; OX1R antag-1: 95.1*; GalR3 antag: -7.6; TAAR1 antag: -1.7; CHO parental Ca: 93.8*; OX1R antag-2: 20.9

What do the screens show for `Cc1ccc(C(=O)OCC(=O)NNC(=O)c2ccc([N+](=O)[O-])cc2)o1`?
TAAR1 agonist: 3.6; OX1R antag-1: -10.2; GalR3 antag: -0.2; TAAR1 antag: -26.4; CHO parental Ca: -10.7; OX1R antag-2: 40.9*

Compound activity from PubChem BioAssay.
